In ChEMBL document CHEMBL1144182, “Antimicrobial and cytotoxic arylazoenamines. Part III: antiviral activity of selected classes of arylazoenamines” (Bioorg Med Chem, 2008):
Active and inactive are the calls of the source. No rule for the calls is given here.

Tests used:
[1] = tested on: Respiratory syncytial virus; experiment: Antiviral activity against RSV infected in Vero76 cells assessed as reduction in virus plaque formation after 4 days by MTT assay; type: functional, organism-based; settings: human respiratory syncytial virus, Vero 76, 96 h
Yellow fever virus = experiment: Antiviral activity against YFV infected in BHK21 cells assessed as protection against virus-induced cytopathogenicity after 4 days by MTT assay; type: functional, organism-based; settings: BHK-21, 96 h
In short: (§1)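 MDBK (BVDV) or BHK-21 (YFV) cells were seeded at 3 × 10^4 or 5 × 10^4 cells/well respectively and grown overnight to confluent monolayers at 37 °C in 5% CO2. Monolayers were infected at m.o.i. 0.01 in serum-free medium. After 1 h, MEM Earle's with 1% FCS was added, with or without serial compound dilutions. After 3–4 days at 37 °C, viability was read by MTT. EC50 was taken as 50% protection from virus-induced cytopathogenicity.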

[2] = Cytotoxicity against mock-infected african green monkey Vero76 cells assessed as reduction in cell viability after 96 hrs by MTT assay; type: cell-based, Vero; settings: chlorocebus sabaeus
[3] = tested on: Human immunodeficiency virus 1; experiment: Antiviral activity against HIV1 infected in MT4 cells assessed as virus-induced cytopathogenicity after 4 days; type: functional, organism-based
Poliovirus 1 = experiment: Antiviral activity against Sb1 virus infected in Vero76 cells assessed as reduction in virus plaque formation after 4 days by MTT assay; type: functional, organism-based; settings: Enterovirus C, Sabin, Vero 76, 96 h
[4] = Cytotoxicity against mock-infected BHK cells assessed as reduction in cell viability after 96 hrs by MTT assay; type: cell-based, Mesocricetus auratus; settings: hamster
In short: (§2)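 Cytotoxicity run in parallel with the antiviral assays. MDBK seeded at 6 × 10^5 and BHK at 1 × 10^6 cells/mL in maintenance medium with or without serial compound dilutions. Incubated 48–96 h at 37 °C, 5% CO2, then viability read by MTT. CC50 is the concentration reducing mock-infected cell viability by 50%.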

[5] = tested on: Vesicular stomatitis virus; experiment: Antiviral activity against VSV infected in Vero76 cells assessed as reduction in virus plaque formation after 4 days by MTT assay; type: functional, organism-based; settings: Vero 76
[6] = Cytotoxicity against mock-infected human MT4 cells assessed as reduction in cell viability after 96 hrs by MTT assay; type: cell-based
In short: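 Exponentially growing MT-4 cells seeded at 1 × 10^5 cells/mL in RPMI-1640 with 10% FCS, penicillin and streptomycin, with or without serial compound dilutions. Incubated at 37 °C, 5% CO2; viability read by MTT after 96 h. CC50 is the concentration reducing mock-infected cell viability by 50%.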

Vaccinia virus = experiment: Antiviral activity against VV infected in Vero76 cells assessed as reduction in virus plaque formation after 4 days by MTT assay; type: functional, organism-based; settings: Orthopoxvirus vaccinia; Vero 76
Coxsackievirus B2 = experiment: Antiviral activity against CVB2 infected in Vero76 cells assessed as reduction in virus plaque formation after 4 days by MTT assay; type: functional, organism-based; settings: Enterovirus B, Vero 76, 96 h
[7] = tested on: Bovine viral diarrhea virus 1; experiment: Antiviral activity against BVDV infected in MDBK cells assessed as protection against virus-induced cytopathogenicity after 4 days by MTT assay; type: functional, organism-based; settings: Bovine viral diarrhea virus isolates and strains, 96 h; in short: as §1
[8] = Cytotoxicity against mock-infected MDBK cells assessed as reduction in cell viability after 96 hrs by MTT assay; type: cell-based, Bos taurus; settings: cattle; in short: as §2

Structure (SMILES) | EC50 [1] | EC50 (Yellow fever virus) | CC50 at 96 h [2] | Activity [3] | EC50 (Poliovirus 1) | CC50 at 96 h [4] | Activity [5] | CC50 at 96 h [6] | Activity (Vaccinia virus) | EC50 (Coxsackievirus B2) | EC50 [7] | CC50 at 96 h [8]
C(=C\N1CCCCC1)/N=N/c1ccccc1 | > 15 µM | 23 µM | 15 µM | inactive | > 15 µM | 67 µM | inactive | 2 µM | inactive | 7 µM | > 7 µM | 7 µM
CN1C=C(/N=N/c2ccccc2Cl)CCC1 | > 100 µM | > 100 µM | > 100 µM | inactive | 8 µM | > 100 µM | inactive | > 100 µM | inactive | > 100 µM | 100 µM | > 100 µM
CN1CCC/C1=C\N=N\c1cc(C(F)(F)F)cc(C(F)(F)F)c1 | > 93 µM | > 48 µM | 93 µM | inactive | > 93 µM | 48 µM | inactive | 2 µM | inactive | > 93 µM | > 36 µM | 36 µM
COc1ccc(/N=N/C=C2\CCCN2C)cc1 | > 100 µM | > 77 µM | 100 µM | inactive | > 100 µM | 77 µM | inactive | > 100 µM | inactive | 5 µM | 18 µM | 67 µM
Cc1ccc(/N=N/C=C2\CCCN2C)cc1 | > 100 µM | > 100 µM | > 100 µM | inactive | > 100 µM | > 100 µM | inactive | > 100 µM | inactive | 60 µM | 20 µM | > 100 µM
Brc1cccc(/N=N\C2=C3CCCCN3CCC2)c1 | > 100 µM | > 49 µM | > 100 µM | inactive | > 100 µM | 49 µM | inactive | 9 µM | inactive | 18 µM | > 10 µM | 10 µM
FC(F)(F)c1cccc(/N=N\C2=C3CCCCN3CCC2)c1 | > 100 µM | > 40 µM | > 100 µM | inactive | > 100 µM | 40 µM | inactive | 4 µM | inactive | 21 µM | > 8 µM | 8 µM
CN1CCC/C1=C\N=N\c1ccc(F)cc1 | 12 µM | 36 µM | 75 µM | inactive | > 75 µM | 80 µM | inactive | 100 µM | inactive | > 75 µM | 18 µM | 59 µM
Brc1ccc(/N=N\C2=C3CCCCN3CCC2)cc1 | > 92 µM | ≥ 62 µM | 92 µM | inactive | > 92 µM | 62 µM | inactive | 27 µM | inactive | 10 µM | > 59 µM | 59 µM
Cc1ccc(/N=N/C2=CN(C)CCC2)cc1 | > 71 µM | > 100 µM | 71 µM | inactive | 25 µM | > 100 µM | inactive | > 100 µM | inactive | > 71 µM | > 100 µM | > 100 µM
CN1C=C(/N=N/c2ccccc2)CCC1 | 75 µM | > 100 µM | ≥ 100 µM | inactive | > 100 µM | > 100 µM | inactive | > 100 µM | inactive | > 100 µM | > 100 µM | > 100 µM
Clc1ccc(/N=N\C2=C3CCCCN3CCC2)cc1 | 25 µM | > 69 µM | 80 µM | inactive | > 80 µM | 69 µM | inactive | 42 µM | inactive | 19 µM | > 60 µM | 60 µM
CN1C=C(/N=N/c2ccc(Cl)c([N+](=O)[O-])c2)CCC1 | > 100 µM | > 100 µM | > 100 µM | inactive | > 100 µM | > 100 µM | inactive | 71 µM | inactive | > 100 µM | > 61 µM | 61 µM
CN1C=C(/N=N/c2ccc([N+](=O)[O-])cc2)CCC1 | > 100 µM | > 100 µM | > 100 µM | inactive | > 100 µM | > 100 µM | inactive | > 100 µM | inactive | > 100 µM | 11 µM | 62 µM
Clc1cccc(N2CCN(/C=C/N=N/c3ccccc3)CC2)c1 | 5 µM | 10 µM | 11 µM | inactive | > 11 µM | 47 µM | inactive | 19 µM | inactive | > 11 µM | > 7 µM | 7 µM
CN1CCC/C1=C\N=N\c1cccc(Br)c1 | > 80 µM | 7 µM | 80 µM | inactive | > 80 µM | 41 µM | inactive | 55 µM | inactive | 16 µM | 9 µM | 52 µM
Fc1ccc(N2CCN(/C=C/N=N/c3ccccc3)CC2)cc1 | 9 µM | 20 µM | 35 µM | inactive | > 35 µM | 50 µM | inactive | 17 µM | inactive | 5 µM | > 13 µM | 13 µM
O=[N+]([O-])c1cc(/N=N\C2=C3CCCCN3CCC2)ccc1Cl | 75 µM | > 10 µM | 100 µM | inactive | > 100 µM | 10 µM | inactive | 33 µM | inactive | 51 µM | 18 µM | 18 µM
CN1/C(=C\N=N\c2ccc(Cl)cc2)C(C)(C)c2ccccc21 | > 100 µM | > 21 µM | > 100 µM | inactive | > 100 µM | 21 µM | inactive | 55 µM | inactive | > 100 µM | > 72 µM | 72 µM
CN1CCC/C1=C\N=N\c1cccc(C(F)(F)F)c1 | > 100 µM | > 50 µM | > 100 µM | inactive | > 100 µM | 50 µM | inactive | 49 µM | inactive | > 100 µM | 21 µM | 90 µM
CCOC(=O)c1ccc(/N=N/C=C/N2CCCC2)cc1 | > 100 µM | > 100 µM | > 100 µM | inactive | > 100 µM | > 100 µM | inactive | 26 µM | inactive | 50 µM | > 100 µM | 100 µM
